In ChEMBL document CHEMBL1155882, “Selective nucleoside triphosphate diphosphohydrolase-2 (NTPDase2) inhibitors: nucleotide mimetics derived from uridine-5'-carboxamide” (J Med Chem, 2008):

Columns and labels:
P2Y purinoceptor 2 [1] = molecular target: T1, P2Y purinoceptor 2 (Homo sapiens, UniProt P41231); test: Antagonist activity at human P2Y2 receptor expressed in human 1321N1 cells assessed as inhibition of UTP-induced intracellular calcium mobilization at 100 uM by FLUOstar plate reader; assay type: functional, cell-based
T1 sequence (P41231 whole entry): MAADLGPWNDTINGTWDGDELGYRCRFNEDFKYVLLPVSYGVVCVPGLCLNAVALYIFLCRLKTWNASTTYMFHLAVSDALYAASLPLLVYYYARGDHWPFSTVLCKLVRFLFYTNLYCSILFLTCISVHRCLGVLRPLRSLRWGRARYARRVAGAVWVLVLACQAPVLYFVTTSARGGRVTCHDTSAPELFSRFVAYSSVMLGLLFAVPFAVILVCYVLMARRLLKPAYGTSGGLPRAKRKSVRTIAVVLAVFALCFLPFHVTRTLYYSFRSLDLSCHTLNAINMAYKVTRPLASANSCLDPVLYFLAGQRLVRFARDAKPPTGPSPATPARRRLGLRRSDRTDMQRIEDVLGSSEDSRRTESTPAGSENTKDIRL
In short: (§1)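 Human 1321N1 astrocytoma cells express human P2Y2 or P2Y4, or rat P2Y6. Cells are loaded with Fura-2 AM and preincubated with compound at 100 μM. Inhibition of agonist-induced intracellular calcium release is read as Fura-2 fluorescence. The agonist is UTP for P2Y2 and P2Y4, and UDP for P2Y6.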

P2Y purinoceptor 4 [2] = molecular target: T2, P2Y purinoceptor 4 (Homo sapiens, UniProt P51582); test: Antagonist activity at human P2Y4 receptor expressed in human 1321N1 cells assessed as inhibition of UTP-induced intracellular calcium mobilization at 100 uM by FLUOstar plate reader; assay type: functional, cell-based; in short: as §1
T2 sequence (P51582 whole entry): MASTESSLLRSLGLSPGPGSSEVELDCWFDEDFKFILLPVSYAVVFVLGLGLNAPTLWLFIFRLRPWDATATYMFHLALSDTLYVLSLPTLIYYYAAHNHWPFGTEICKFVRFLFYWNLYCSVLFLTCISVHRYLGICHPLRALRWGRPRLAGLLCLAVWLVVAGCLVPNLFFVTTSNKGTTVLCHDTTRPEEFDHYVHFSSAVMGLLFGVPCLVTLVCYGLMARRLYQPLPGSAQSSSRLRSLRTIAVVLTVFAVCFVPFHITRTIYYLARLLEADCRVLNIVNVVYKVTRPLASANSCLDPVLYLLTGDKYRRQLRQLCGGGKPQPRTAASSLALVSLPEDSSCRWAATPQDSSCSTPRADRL

[3] = molecular target: P2Y purinoceptor 6 (Rattus norvegicus) (UniProt Q63371); test: Antagonist activity at rat P2Y6 receptor expressed in human 1321N1 cells assessed as inhibition of UDP-induced intracellular calcium mobilization at 100 uM by NOVOstar plate reader; assay type: functional, cell-based; in short: as §1
Chain of P2Y purinoceptor 6 (Rattus norvegicus) (Q63371 whole entry): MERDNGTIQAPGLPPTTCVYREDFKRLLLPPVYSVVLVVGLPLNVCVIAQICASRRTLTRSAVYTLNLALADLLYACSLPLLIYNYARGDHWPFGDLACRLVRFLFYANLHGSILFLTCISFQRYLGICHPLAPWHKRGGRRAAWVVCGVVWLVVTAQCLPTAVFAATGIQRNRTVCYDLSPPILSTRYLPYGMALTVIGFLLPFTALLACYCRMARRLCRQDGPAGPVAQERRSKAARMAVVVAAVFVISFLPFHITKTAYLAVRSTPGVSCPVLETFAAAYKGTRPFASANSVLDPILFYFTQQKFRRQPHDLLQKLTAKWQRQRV

[4] = molecular target: T3, Ectonucleoside triphosphate diphosphohydrolase 1 (Homo sapiens) (UniProt P49961); test: Inhibition of human NTPDase 1 expressed in COS7 cells at 1mM; assay type: cell-based; settings: COS-7
T3 sequence (whole entry): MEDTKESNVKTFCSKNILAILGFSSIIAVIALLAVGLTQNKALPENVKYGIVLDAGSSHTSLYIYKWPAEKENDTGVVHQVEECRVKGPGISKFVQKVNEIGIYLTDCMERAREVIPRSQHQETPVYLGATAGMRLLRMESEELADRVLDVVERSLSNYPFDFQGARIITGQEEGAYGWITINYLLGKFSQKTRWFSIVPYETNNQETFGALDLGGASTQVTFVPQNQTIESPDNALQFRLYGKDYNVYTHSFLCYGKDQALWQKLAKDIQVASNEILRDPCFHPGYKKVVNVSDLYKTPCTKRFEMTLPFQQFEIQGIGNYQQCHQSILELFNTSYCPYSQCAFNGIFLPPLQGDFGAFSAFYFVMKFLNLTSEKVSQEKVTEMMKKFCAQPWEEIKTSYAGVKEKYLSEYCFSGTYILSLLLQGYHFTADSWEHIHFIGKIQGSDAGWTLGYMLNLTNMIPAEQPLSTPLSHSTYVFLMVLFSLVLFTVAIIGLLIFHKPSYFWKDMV
In short: (§2)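 Transiently transfected COS-7 cell protein extract expressing human enzyme. 1 mM test compound with 400 μM ATP in HEPES 10 mM pH 7.4 buffer (NaCl, KCl, 1 mM MgCl2, 2 mM CaCl2), 37 °C for 10 min. Stopped at 99 °C for 5 min. Products measured by capillary electrophoresis, UV 210 nm, with UMP internal standard. Triplicates in two experiments; empty-pcDNA3 membrane control.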

[5] = molecular target: T4, Ectonucleoside triphosphate diphosphohydrolase 3 (Homo sapiens) (UniProt O75355); test: Inhibition of human NTPDase 3 expressed in COS7 cells at 1mM; assay type: cell-based; settings: COS-7
T4 sequence (whole entry): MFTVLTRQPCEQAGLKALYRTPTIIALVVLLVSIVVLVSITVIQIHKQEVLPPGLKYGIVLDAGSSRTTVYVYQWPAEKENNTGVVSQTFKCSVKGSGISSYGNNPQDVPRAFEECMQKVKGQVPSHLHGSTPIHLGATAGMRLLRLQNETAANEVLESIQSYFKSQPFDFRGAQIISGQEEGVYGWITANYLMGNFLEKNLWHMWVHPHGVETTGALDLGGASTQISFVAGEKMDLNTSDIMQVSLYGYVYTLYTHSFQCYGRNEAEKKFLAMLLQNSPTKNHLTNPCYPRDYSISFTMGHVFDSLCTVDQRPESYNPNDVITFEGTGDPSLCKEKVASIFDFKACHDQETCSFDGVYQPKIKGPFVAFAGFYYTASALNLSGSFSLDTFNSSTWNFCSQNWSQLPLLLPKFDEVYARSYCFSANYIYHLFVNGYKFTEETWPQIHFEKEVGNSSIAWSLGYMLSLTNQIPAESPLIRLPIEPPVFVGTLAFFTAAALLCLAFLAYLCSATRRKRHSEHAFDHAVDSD
In short: (§3)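 NTPDase2 membranes come from stably transfected HEK 293 cells; NTPDase3 and NTPDase8 are transiently expressed in COS-7 cells as crude protein extracts. Buffer is 140 mM NaCl, 5 mM KCl, 1 mM MgCl2, 2 mM CaCl2, 10 mM HEPES pH 7.4, with 400 μM ATP, 37 °C, 10 min, stopped at 99 °C. Products are read by capillary electrophoresis (UV 210 nm, UMP internal standard).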

[6] = molecular target: T5, Ectonucleoside triphosphate diphosphohydrolase 8 (Homo sapiens) (UniProt Q5MY95); test: Inhibition of human NTPDase 8 expressed in COS7 cells at 1mM; assay type: cell-based; settings: COS-7; in short: as §2
T5 sequence (whole entry): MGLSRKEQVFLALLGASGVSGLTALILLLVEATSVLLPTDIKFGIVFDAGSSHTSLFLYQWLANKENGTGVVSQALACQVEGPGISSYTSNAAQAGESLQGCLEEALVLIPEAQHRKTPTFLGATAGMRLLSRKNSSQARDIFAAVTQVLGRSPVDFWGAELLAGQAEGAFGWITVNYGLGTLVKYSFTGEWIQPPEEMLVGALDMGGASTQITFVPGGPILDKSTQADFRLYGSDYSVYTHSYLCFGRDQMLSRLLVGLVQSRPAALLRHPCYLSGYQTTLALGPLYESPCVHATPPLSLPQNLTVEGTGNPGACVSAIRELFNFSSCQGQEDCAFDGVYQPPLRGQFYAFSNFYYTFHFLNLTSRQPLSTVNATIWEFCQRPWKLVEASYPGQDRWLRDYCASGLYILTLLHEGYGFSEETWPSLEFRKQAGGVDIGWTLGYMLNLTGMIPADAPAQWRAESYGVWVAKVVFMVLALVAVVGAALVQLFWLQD

[7] = Chemical stability in 0.001 N aqueous sodium hydroxide at pH 11 by LC-MS analysis; assay type: physicochemical; settings: buffer
In short: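 Compound from a 2 mM aqueous stock (20 mM NH4OAc) is diluted 10 μL into 990 μL of 0.001 N NaOH (pH 11). It is incubated 2 or 24 h at 37 °C and analysed by C18 LC–ESI-MS, with detection limit about 0.1 μg/mL.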

[8] = Stability in simulated artificial gastric juice after 24 hrs by LC-MS analysis; assay type: physicochemical; settings: simulated gi fluid
P2Y purinoceptor 2 [9] = molecular target: T1, P2Y purinoceptor 2; test: Antagonist activity at human P2Y2 receptor expressed in human 1321N1 cells assessed as inhibition of UTP and ATP-induced receptor activation at 100 uM relative to UTP; assay type: functional, cell-based; design: scale not given: the % may be the effect or the level left; in short: as §1
[10] = molecular target: P2Y purinoceptor 6 (Rattus norvegicus) (UniProt Q63371); test: Antagonist activity at rat P2Y6 receptor expressed in human 1321N1 cells assessed as inhibition of UDP-induced receptor activation at 100 uM relative to UDP; assay type: functional, cell-based; design: scale not given: the % may be the effect or the level left; in short: as §1
P2Y purinoceptor 4 [11] = molecular target: T2, P2Y purinoceptor 4; test: Antagonist activity at human P2Y4 receptor expressed in human 1321N1 cells assessed as inhibition of UTP-induced receptor activation at 100 uM relative to UTP; assay type: functional, cell-based; design: scale not given: the % may be the effect or the level left; in short: as §1
[12] = molecular target: T6, Ectonucleoside triphosphate diphosphohydrolase 2 (Homo sapiens) (UniProt Q9Y5L3); test: Inhibition of human NTPDase 2 expressed in HEK293 cells at 1mM; assay type: cell-based
T6 sequence (whole entry): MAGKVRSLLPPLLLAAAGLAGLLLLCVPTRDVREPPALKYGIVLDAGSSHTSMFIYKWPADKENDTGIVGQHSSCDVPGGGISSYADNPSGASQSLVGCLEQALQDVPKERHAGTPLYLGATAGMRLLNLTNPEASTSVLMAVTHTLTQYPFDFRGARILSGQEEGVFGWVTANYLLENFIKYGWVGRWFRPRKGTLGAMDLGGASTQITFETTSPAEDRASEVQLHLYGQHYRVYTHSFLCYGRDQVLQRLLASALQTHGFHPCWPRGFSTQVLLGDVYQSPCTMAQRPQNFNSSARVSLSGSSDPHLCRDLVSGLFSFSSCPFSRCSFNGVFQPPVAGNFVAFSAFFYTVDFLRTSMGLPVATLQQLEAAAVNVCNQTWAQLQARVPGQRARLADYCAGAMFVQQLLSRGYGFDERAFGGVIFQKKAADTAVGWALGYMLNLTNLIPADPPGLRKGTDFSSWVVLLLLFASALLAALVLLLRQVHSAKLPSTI
In short: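 Membranes from HEK 293 cells stably expressing human NTPDase2 (geneticin selection), prepared by differential and sucrose-gradient centrifugation. 1 mM test compound with 400 μM ATP in 10 mM HEPES pH 7.4 saline (1 mM MgCl2, 2 mM CaCl2), 37 °C for 10 min. Heat-stopped at 99 °C. Nucleotides separated by capillary electrophoresis, UV 210 nm, UMP internal standard. Triplicates, two experiments.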

[13] = molecular target: T7, Ectonucleoside triphosphate diphosphohydrolase 8 (Homo sapiens, UniProt Q5MY95); test: Inhibition of human NTPDase 8 expressed in COS7 cells; assay type: cell-based, COS-7; in short: as §3
T7 sequence (Q5MY95 whole entry): T5 sequence (whole entry)

[14] = Inhibition of rat NTPDase 3
[15] = molecular target: T8, Ectonucleoside triphosphate diphosphohydrolase 2 (Homo sapiens, UniProt Q9Y5L3); test: Inhibition of human NTPDase 2 expressed in HEK293 cells assessed as residual activity by capillary electrophoresis; assay type: cell-based; in short: as §3
T8 sequence (Q9Y5L3 whole entry): T6 sequence (whole entry)

SMILES	inhibition (P2Y purinoceptor 2 [1])	inhibition (P2Y purinoceptor 4 [2])	inhibition [3]	inhibition [4]	inhibition [5]	inhibition [6]	Stability [7]	Stability [8]	Activity (P2Y purinoceptor 2 [9])	Activity [10]	Activity (P2Y purinoceptor 4 [11])	inhibition [12]	Ki [13]	Ki [14]	IC50 [15]
CCOP(=O)(CCNC(=O)CNC(=O)[C@H]1O[C@@H](n2ccc(=O)[nH]c2=O)[C@H](O)[C@@H]1O)OCC	-7%	8%	9%	0%	22%	0%	–	–	–	–	–	–	–	–	–
CCOP(=O)(Cc1ccc(NC(=O)CCCNC(=O)[C@H]2O[C@@H](n3ccc(=O)[nH]c3=O)[C@H](O)[C@@H]2O)cc1)OCC	6%	7%	-8%	–	48%	–	Stable	Stable	–	–	–	–	–	–	–
CCOP(=O)(CNC(=O)CNC(=O)[C@H]1O[C@@H](n2cnc3c(N)ncnc32)[C@H](O)[C@@H]1O)OCC	61%	–	–	0%	25%	0%	–	–	33%	6%	-2%	0%	–	–	–
CCOP(=O)(Cc1ccc(NC(=O)CCCNC(=O)[C@H]2O[C@@H](n3cnc4c(N)ncnc43)[C@H](O)[C@@H]2O)cc1)OCC	37%	–	–	–	0%	–	–	–	–	–	–	–	255 µM	–	–
CCOP(=O)(Cc1ccc(NC(=O)CCNC(=O)[C@H]2O[C@@H](n3cnc4c(N)ncnc43)[C@H](O)[C@@H]2O)cc1)OCC	46%	–	15%	–	0%	0%	–	–	16%	-7%	11%	–	–	–	–
CCOP(=O)(CNC(=O)CCNC(=O)[C@H]1O[C@@H](n2cnc3c(N)ncnc32)[C@H](O)[C@@H]1O)OCC	29%	–	–	0%	0%	0%	–	–	–	–	–	0%	–	–	–
CCOP(=O)(CNC(=O)CCNC(=O)[C@H]1O[C@@H](n2ccc(=O)[nH]c2=O)[C@H](O)[C@@H]1O)OCC	43%	6%	-3%	0%	0%	0%	–	–	13%	-16%	11%	–	–	–	–
CCN(CC)c1ncnc2c1ncn2[C@@H]1O[C@H](COP(=O)(O)OP(=O)(O)C(Br)(Br)P(=O)(O)O)[C@@H](O)[C@H]1O	–	–	–	–	–	–	–	–	–	–	–	–	> 100 µM	112 µM	–
CCOP(=O)(CNC(=O)CNC(=O)[C@H]1O[C@@H](n2ccc(=O)[nH]c2=O)[C@H](O)[C@@H]1O)OCC	–	38%	17%	–	0%	0%	–	–	58%	12%	46%	–	–	–	374 µM
CCOP(=O)(CNC(=O)CCCNC(=O)[C@H]1O[C@@H](n2ccc(=O)[nH]c2=O)[C@H](O)[C@@H]1O)OCC	–	21%	-3%	45%	0%	0%	–	–	–	–	–	–	–	–	101 µM
CCOP(=O)(CNC(=O)CCCNC(=O)[C@H]1O[C@@H](n2cnc3c(N)ncnc32)[C@H](O)[C@@H]1O)OCC	32%	–	–	0%	0%	0%	–	–	–	–	–	0%	–	–	–
CCOP(=O)(Cc1ccc(NC(=O)CNC(=O)[C@H]2O[C@@H](n3cnc4c(N)ncnc43)[C@H](O)[C@@H]2O)cc1)OCC	–	7%	6%	0%	0%	0%	–	–	–	–	–	0%	–	–	–
